Structures can show the parent of a compound that is named as a salt. Activity calls are given as the source filed them. No cut-off for these calls is given here.
What was measured:
[1] = target: T1, DNA topoisomerase 1 (Homo sapiens) (UniProt P11387); assay: Inhibition of human recombinant topoisomerase 1-mediated pBR322 DNA relaxation at 100 uM by gel electrophoresis
T1 sequence (whole entry): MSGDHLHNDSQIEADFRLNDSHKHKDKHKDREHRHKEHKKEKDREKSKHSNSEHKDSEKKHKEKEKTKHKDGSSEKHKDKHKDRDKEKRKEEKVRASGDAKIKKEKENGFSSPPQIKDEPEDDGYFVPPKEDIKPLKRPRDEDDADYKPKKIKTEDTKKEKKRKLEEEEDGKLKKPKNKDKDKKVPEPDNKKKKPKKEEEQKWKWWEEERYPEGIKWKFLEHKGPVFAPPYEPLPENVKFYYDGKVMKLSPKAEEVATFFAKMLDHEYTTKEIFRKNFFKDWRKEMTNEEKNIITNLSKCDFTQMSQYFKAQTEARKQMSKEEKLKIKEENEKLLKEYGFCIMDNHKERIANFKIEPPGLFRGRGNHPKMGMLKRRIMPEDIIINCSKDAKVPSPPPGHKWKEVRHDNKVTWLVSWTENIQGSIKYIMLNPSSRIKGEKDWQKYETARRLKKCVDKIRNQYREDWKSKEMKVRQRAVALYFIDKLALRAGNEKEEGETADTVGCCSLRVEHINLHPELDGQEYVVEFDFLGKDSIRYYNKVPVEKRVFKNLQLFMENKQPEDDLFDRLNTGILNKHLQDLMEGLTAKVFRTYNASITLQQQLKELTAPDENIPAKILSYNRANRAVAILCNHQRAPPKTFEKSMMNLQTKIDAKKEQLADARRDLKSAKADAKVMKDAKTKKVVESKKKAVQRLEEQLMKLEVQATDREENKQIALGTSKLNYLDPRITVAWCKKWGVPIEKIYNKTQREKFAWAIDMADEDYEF
Summary of the method: (§1)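 Relaxation of 100 ng supercoiled pBR322 by 0.4 units recombinant human topo I, with or without compound (20 mM DMSO stocks), at 37 °C for 30 min. Buffer: 10 mM Tris-HCl pH 7.9, 150 mM NaCl, 0.1% BSA, 1 mM spermidine, 5% glycerol. Run on 1% agarose gel in TAE at 15 V for 7 h, stained with ethidium bromide, bands quantified under UV to give inhibition ratio.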

[2] = target: T1, DNA topoisomerase 1 (Homo sapiens); assay: Inhibition of human recombinant topoisomerase 1-mediated pBR322 DNA relaxation at 20 uM by gel electrophoresis; summary of the method: as §1
HeLa = assay: Cytotoxicity against human HeLa cells after 48 hrs by MTT assay; type: functional, cell-based
Summary of the method: (§2)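 Cells seeded at 2–4 × 10⁴ per well and held overnight at 37 °C, 5% CO₂, in medium with 10% FBS. On day 2 the medium was replaced with medium holding graded compound concentrations. Absorbance was read at 450 nm and fitted to a four-parameter logistic equation for IC₅₀. Mean ± SD of three experiments, each in triplicate.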

HT-29 = assay: Cytotoxicity against human HT-29 cells after 48 hrs […]; type: functional, cell-based; conditions: HT-29, 48 h
DU-145 = assay: Cytotoxicity against human DU145 cells after 48 hrs by MTT assay; type: functional, cell-based; conditions: DU-145, 48 h; summary of the method: as §2
MDA-MB-231 = assay: Cytotoxicity against human MDA-MB-231 cells after 48 hrs by MTT assay; type: functional, cell-based; conditions: MDA-MB-231, 48 h
Summary of the method: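 Cells seeded at 2–4 × 10⁴ per well and grown overnight in medium with 10% FBS at 37 °C, 5% CO₂. Medium was then replaced with medium holding graded compound concentrations. Absorbance was read at 450 nm and IC50 fitted to a four-parameter logistic equation. Mean of three experiments run in triplicate.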

[3] = target: DNA topoisomerase 2-alpha (Homo sapiens) (UniProt P11388); assay: Inhibition of human recombinant DNA topoisomerase 2alpha -mediated pBR322 DNA relaxation at 100 uM by gel electrophoresis
Summary of the method: (§3)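 Relaxation of 200 ng supercoiled pBR322 by 1 unit human topo IIα, with or without compound, at 30 °C for 30 min. Buffer: 10 mM Tris-HCl pH 7.9, 50 mM NaCl, 50 mM KCl, 5 mM MgCl₂, 1 mM EDTA, 1 mM ATP, 15 µg/mL BSA. Stopped with EDTA and run on 1% agarose gel in TAE at 25 V for 4 h. Band analysis gave inhibition ratio.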

[4] = target: DNA topoisomerase 2-alpha (Homo sapiens) (UniProt P11388); assay: Inhibition of human recombinant DNA topoisomerase 2alpha -mediated pBR322 DNA relaxation at 20 uM by gel electrophoresis; summary of the method: as §3
Nucleic Acid = assay: Induction of DNA cross linking in linearized pBR322 at 100 uM by alkaline gel electrophoresis; type: nucleic-acid assay; conditions: Escherichia coli
Summary of the method: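 pBR322 was linearized with EcoRI and ethanol-precipitated, then incubated with compound for 2 h at room temperature in 10 mM Tris–HCl, 1 mM EDTA, pH 8.0. Samples ran on a denaturing 1.2% alkaline agarose gel in 50 mM NaOH, 1 mM EDTA. The gel was neutralized 1 h in 100 mM Tris, 150 mM NaCl, pH 7.6, alongside a HindIII marker.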

HL-60 = assay: Cytotoxicity against human HL60 cells after 48 hrs by MTT assay; type: functional, cell-based; conditions: HL-60, 48 h; summary of the method: as §2

Chain of DNA topoisomerase 2-alpha (Homo sapiens) (P11388 whole entry): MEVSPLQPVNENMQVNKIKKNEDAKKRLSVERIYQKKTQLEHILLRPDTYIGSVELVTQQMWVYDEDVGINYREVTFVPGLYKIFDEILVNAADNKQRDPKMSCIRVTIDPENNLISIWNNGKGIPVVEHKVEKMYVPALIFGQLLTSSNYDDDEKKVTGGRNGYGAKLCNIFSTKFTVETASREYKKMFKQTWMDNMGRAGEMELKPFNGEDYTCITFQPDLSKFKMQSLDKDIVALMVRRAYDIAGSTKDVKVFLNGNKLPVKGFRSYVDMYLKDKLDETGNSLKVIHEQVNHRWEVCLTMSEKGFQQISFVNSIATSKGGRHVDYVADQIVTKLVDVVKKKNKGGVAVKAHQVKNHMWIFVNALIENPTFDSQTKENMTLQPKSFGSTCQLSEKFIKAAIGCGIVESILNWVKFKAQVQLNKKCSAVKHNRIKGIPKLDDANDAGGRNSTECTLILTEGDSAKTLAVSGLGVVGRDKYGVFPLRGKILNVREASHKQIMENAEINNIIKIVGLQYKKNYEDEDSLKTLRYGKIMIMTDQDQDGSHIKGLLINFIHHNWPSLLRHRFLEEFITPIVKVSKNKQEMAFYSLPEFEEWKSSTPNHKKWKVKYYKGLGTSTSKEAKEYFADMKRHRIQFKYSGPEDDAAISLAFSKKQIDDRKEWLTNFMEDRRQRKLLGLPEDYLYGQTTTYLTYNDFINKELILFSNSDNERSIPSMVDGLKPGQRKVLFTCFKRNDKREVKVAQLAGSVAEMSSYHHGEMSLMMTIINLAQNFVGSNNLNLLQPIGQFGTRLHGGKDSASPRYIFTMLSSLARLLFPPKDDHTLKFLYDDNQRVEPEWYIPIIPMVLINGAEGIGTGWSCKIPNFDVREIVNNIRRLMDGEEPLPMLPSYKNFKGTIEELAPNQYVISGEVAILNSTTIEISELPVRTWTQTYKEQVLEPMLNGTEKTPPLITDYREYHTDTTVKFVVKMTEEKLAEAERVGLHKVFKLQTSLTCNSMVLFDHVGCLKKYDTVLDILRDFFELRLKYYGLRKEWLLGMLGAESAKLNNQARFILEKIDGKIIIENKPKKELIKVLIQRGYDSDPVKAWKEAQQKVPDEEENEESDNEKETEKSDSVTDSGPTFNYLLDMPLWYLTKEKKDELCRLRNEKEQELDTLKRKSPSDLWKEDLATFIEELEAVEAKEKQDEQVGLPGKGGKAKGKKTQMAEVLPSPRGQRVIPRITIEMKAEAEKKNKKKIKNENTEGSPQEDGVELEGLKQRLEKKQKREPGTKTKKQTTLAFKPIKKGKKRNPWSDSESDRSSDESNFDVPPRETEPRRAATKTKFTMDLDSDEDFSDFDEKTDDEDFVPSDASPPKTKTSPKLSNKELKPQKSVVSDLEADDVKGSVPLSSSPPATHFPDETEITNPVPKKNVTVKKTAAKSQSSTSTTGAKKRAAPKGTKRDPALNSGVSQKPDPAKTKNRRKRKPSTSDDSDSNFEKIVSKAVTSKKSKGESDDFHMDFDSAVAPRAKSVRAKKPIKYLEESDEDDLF

Activity (Nucleic Acid)	SMILES	inhibition [1]	inhibition [2]	IC50 (HeLa)	IC50 (HT-29)	IC50 (DU-145)	IC50 (MDA-MB-231)	inhibition [3]	inhibition [4]	IC50 (HL-60)
Active	O=c1c2ccc3ccccc3c2oc2cc(OCC3CO3)cc(OCC3CO3)c12 (stereo unspecified)	11.9%	-0%	24.2 µM	8.2 µM	1.29 µM	7.43 µM	5.7%	0.1%	5.4 µM
–	O=c1c2c(OCC3CS3)cc(OCC3CS3)cc2oc2ccc3ccccc3c12 (stereo unspecified)	-0%	-0%	24.9 µM	0.75 µM	1.32 µM	18.9 µM	4.4%	8.4%	1.85 µM
–	O=c1c2ccc3ccccc3c2oc2cc(OCC3CS3)cc(O)c12 (stereo unspecified)	15.6%	2.5%	> 50 µM	> 50 µM	10.8 µM	> 50 µM	13.9%	-0%	22.6 µM
–	O=c1c2ccc3ccccc3c2oc2cc(OCC3CS3)cc(OCC3CS3)c12 (stereo unspecified)	79%	56.5%	25.6 µM	> 50 µM	5.66 µM	> 50 µM	71.9%	72.7%	37 µM
–	COc1cc([C@@H]2c3cc4c(cc3[C@@H](O[C@@H]3O[C@@H]5CO[C@@H](C)O[C@H]5[C@H](O)[C@H]3O)[C@H]3COC(=O)[C@H]23)OCO4)cc(OC)c1O [ETOPOSIDE]	–	–	0.47 µM	1.42 µM	1.63 µM	2.87 µM	–	–	0.97 µM
inactive	O=c1c2c(OCC3CO3)cc(OCC3CO3)cc2oc2ccc3ccccc3c12 (stereo unspecified)	18%	-0%	10.2 µM	7.38 µM	3.44 µM	> 50 µM	1%	-0%	6.47 µM
–	O=c1c2c(O)cc(OCC3CO3)cc2oc2ccc3ccccc3c12 (stereo unspecified)	-0%	9.7%	> 100 µM	0.96 µM	1.4 µM	> 50 µM	3.7%	-0%	2.31 µM
Active	O=c1c2cc3ccccc3cc2oc2cc(OCC3CO3)cc(OCC3CO3)c12 (stereo unspecified)	12.3%	8.8%	2.19 µM	0.6 µM	3.01 µM	1.64 µM	60.1%	8.9%	5.13 µM
–	O=c1c2cc3ccccc3cc2oc2cc(OCC3CO3)cc(O)c12 (stereo unspecified)	13.7%	2.6%	> 100 µM	2.34 µM	36.2 µM	15.1 µM	-0%	-0%	9.4 µM
–	O=c1c2cc3ccccc3cc2oc2cc(OCC3CS3)cc(OCC3CS3)c12 (stereo unspecified)	4.3%	-0%	8.01 µM	1.66 µM	19.4 µM	5.16 µM	1.9%	13.5%	5.13 µM
–	O=c1c2cc3ccccc3cc2oc2cc(OCC3CS3)cc(O)c12 (stereo unspecified)	0.5%	-0%	8.52 µM	5.4 µM	1.55 µM	14.8 µM	-0%	7.2%	2.48 µM
–	O=c1c2c(O)cc(OCC3CS3)cc2oc2ccc3ccccc3c12 (stereo unspecified)	-0%	2.4%	> 100 µM	3.58 µM	8.76 µM	29.1 µM	5.3%	-0%	3.48 µM
–	O=c1c2ccc3ccccc3c2oc2cc(OCC3CO3)cc(O)c12 (stereo unspecified)	1.7%	10.6%	> 50 µM	18.9 µM	2.56 µM	0.73 µM	9%	5.5%	3.67 µM
–	COc1cccc2c1C(=O)c1c(O)c3c(c(O)c1C2=O)C[C@@](O)(C(=O)CO)C[C@@H]3O[C@H]1C[C@H](N)[C@H](O)[C@H](C)O1 [DOXORUBICIN HYDROCHLORIDE]	–	–	0.71 µM	0.95 µM	1.19 µM	3.15 µM	–	–	0.94 µM
–	CC[C@@]1(O)C(=O)OCc2c1cc1n(c2=O)Cc2cc3ccccc3nc2-1 [CAMPTOTHECIN]	–	–	0.86 µM	0.85 µM	3.57 µM	0.92 µM	–	–	0.065 µM

Source: ChEMBL document CHEMBL1156878, “New benzoxanthone derivatives as topoisomerase inhibitors and DNA cross-linkers” (Bioorg Med Chem, 2010)
